AUC, IC50 and concentration data for one compound are collected here from ChEMBL document CHEMBL5678801, “A benzothiophene inhibitor of mitogen-activated protein kinase-activated protein kinase 2 inhibits tumor necrosis factor alpha production and has oral anti-inflammatory efficacy in acute and chronic models of inflammation” (J Pharmacol Exp Ther, 2010).

Series [1] is described as follows: AUC in chronic SCW-induced arthritis Lewis rat model plasma at ED50 concentration. The class given is ADME, cell-free. The gist of the method:
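Female Lewis rats (125-140 g) received a single i.p. streptococcal cell wall injection. Animals showing the acute phase were pooled, 4-8 per group over three experiments. Dosing was oral gavage b.i.d., days 10-21, in methylcellulose-Tween-20 vehicle. Hind paw volume was read by displacement plethysmometer on day 21, as % inhibition of swelling. Plasma was sampled up to 11 h after the last dose, 3 rats per dose. ED values came from fitted curves.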

Series [2] deals with MAP kinase-interacting serine/threonine-protein kinase 2 (Homo sapiens, UniProt Q9HBH9). Description: Inhibition of recombinant MNK2 (unknown origin) using KKKALSRQLSVAA as substrate incubated for 1 hr followed by substrate addition in presence of ATP. The essentials:
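Recombinant MAPKAP kinase was first activated with activated p38α (1:50 molar ratio) and 250 μM ATP for 1 hr at 30°C. Activity was then assayed at Km(app) MgATP by ion-exchange separation of 33P-labeled product peptide. IC50 was taken from duplicate experiments.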

The target of series [3] is T1, Serine/threonine-protein kinase BRSK2 (Homo sapiens, UniProt Q8IWQ3).
T1 sequence (Q8IWQ3 whole entry): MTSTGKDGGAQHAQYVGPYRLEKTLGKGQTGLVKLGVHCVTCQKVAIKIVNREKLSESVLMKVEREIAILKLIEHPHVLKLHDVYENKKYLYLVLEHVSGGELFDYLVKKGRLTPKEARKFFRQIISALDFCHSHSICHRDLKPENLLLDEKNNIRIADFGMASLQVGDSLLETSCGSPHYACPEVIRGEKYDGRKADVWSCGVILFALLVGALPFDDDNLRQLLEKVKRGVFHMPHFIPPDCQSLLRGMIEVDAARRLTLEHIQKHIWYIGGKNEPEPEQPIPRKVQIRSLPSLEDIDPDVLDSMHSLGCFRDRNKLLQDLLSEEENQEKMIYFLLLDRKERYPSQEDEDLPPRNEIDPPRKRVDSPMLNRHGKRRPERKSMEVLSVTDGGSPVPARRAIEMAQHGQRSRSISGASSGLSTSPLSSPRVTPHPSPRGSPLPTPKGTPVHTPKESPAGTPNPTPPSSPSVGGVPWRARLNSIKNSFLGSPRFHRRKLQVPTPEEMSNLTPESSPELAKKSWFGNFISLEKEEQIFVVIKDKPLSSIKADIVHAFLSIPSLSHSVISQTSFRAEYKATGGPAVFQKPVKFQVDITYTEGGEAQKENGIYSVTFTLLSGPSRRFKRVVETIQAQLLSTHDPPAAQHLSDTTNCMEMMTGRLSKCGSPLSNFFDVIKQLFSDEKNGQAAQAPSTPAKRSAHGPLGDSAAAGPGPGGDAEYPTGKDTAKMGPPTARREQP
Briefly: Inhibition of BrSK2 (unknown origin). The gist of the method: (§1)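 Kinase panel: 200 kinases were first screened at 1 μM inhibitor for percent inhibition. Those above 50% inhibition were then titrated for IC50. MgATP was fixed at the Km(app) determined for each enzyme.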

Series [4] addresses T2, Mitogen-activated protein kinase kinase kinase 5 (Homo sapiens, UniProt Q99683).
T2 sequence (Q99683 whole entry): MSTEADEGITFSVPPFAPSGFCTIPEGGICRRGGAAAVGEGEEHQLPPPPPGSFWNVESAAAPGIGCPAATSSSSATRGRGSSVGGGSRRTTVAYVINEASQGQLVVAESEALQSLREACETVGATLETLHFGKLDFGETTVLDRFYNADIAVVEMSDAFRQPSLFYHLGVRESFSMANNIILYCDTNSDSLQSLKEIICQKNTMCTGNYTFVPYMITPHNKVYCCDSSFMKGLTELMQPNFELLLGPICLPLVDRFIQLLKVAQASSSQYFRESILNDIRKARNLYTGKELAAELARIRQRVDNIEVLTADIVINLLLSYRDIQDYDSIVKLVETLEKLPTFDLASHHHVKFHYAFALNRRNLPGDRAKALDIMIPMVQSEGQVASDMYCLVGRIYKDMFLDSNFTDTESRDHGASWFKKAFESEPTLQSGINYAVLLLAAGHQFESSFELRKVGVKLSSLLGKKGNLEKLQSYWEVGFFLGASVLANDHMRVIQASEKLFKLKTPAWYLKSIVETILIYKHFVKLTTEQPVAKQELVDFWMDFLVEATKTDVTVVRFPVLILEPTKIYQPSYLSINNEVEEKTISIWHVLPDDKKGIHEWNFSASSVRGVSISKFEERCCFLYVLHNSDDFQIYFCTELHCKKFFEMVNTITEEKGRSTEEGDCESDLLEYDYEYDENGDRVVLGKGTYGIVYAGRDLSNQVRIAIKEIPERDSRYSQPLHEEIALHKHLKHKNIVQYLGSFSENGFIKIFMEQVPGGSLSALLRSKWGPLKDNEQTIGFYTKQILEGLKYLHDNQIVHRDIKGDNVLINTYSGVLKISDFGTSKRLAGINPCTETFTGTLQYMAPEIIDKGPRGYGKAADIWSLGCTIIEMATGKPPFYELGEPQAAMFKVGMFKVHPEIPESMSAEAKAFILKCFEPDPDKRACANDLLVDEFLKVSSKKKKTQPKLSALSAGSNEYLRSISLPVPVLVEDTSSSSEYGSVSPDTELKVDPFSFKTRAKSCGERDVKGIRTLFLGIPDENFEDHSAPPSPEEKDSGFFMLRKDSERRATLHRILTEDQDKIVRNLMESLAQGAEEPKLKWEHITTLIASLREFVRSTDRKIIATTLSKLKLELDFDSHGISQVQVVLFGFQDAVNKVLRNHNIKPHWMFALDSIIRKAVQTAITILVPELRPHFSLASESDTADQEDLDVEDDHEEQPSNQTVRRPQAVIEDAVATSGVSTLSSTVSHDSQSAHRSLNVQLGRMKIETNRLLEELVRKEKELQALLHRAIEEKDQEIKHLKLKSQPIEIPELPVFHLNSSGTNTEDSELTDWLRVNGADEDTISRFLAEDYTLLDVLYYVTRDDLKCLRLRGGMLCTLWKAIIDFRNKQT
Description: Inhibition of ASK1 (unknown origin). The gist of the method:
as §1

Series [5] is described as follows: Inhibition of IL-6 production in LPS induced human PBMC cells preincubated with compound for 1 hr followed by LPS induction and measured after 16 hrs by MSD analysis. It is filed as functional, cell-based. The gist of the method:
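Human PBMCs were pretreated with compound for 1 h (<1% DMSO final), then stimulated with LPS 100 ng/ml at 37°C. Cytokines in culture media were read by MSD 4-plex: TNFα at 4 h; IL-1β, IL-6 and IL-8 at 16 h. Data are means ±S.E.M. of two independent experiments in duplicate, three donors. IC50 by 4-parameter nonlinear regression.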

Series [6] is described as follows: Plasma concentration in po dosed LPS-induced Lewis rat model at ED50 concentration measured after 5.5 hrs of initial dose by LC-MS/MS analysis. It is filed as ADME, organism-based. The essentials:
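Male Lewis rats (225-250 g, 5 per group) were fasted 18 h, then dosed orally at 0.2-60 mg/kg as a suspension in 0.5% methylcellulose/0.025% Tween 20. LPS 1 mg/kg was given i.v. 4 h later. Blood was taken by cardiac puncture 90 min after LPS. Serum TNFα was read by ELISA and drug by LC-MS/MS, three independent experiments. 4-parameter fit. Unbound values were corrected with measured rat plasma protein binding.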

pIC50: −log10 of the molar value.

Sequence of MAP kinase-interacting serine/threonine-protein kinase 2 (Q9HBH9 whole entry): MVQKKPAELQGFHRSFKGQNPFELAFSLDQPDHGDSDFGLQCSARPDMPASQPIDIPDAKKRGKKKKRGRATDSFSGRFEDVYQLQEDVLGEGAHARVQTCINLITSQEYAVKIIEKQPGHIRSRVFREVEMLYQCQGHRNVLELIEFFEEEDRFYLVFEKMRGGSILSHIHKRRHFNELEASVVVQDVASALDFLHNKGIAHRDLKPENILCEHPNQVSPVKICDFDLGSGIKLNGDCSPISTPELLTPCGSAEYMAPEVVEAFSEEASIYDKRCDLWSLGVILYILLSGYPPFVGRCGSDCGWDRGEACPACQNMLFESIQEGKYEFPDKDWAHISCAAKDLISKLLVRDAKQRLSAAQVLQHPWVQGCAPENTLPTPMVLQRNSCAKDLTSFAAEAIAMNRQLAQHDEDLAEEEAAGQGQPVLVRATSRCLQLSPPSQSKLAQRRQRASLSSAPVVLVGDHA

For `Cc1ccc(-c2ccc3c(ccc4sc5c(c43)NC[C@@H](C)NC5=O)n2)cn1`, the AUC – broadly, the area under the concentration-time curve, a measure of exposure – in series [1] turned out to be 34 µM·h. For the same compound, the negative logarithm of the IC50 (pIC50) (commonly −log10 of the IC50, conventionally taken in molar units) in series [2] is 6.83; in series [3], 7.05; in series [4], 7.22; in series [5], 5.90. This compound showed a concentration at 5.5 h in series [6] of 1400 nM.
